Results reported in the EternaBench riboswitch data.

Test system: MS2 coat protein
Assay: apparent Kd, MS2 coat protein; higher = weaker binding; RNA-MaP array; FMN 200 µM where present
In short: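 Designs were transcribed by stalled E. coli RNA polymerase on Illumina sequencing-chip clusters. They were titrated with SNAP-549-labelled MS2 coat protein from 0.7 or 1.5 nM, doubling to 3 µM, in 100 mM Tris-HCl pH 7.5, 80 mM KCl, 4 mM MgCl2, BSA, DTT, yeast tRNA and Tween-20, without and then with constant ligand. The apparent Kd is the median of filtered per-cluster fits after normalisation of green signal to red-channel RNA signal and control-cluster median Fmax.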

[1] = designed as: ON switch for flavin mononucleotide, no ligand
[2] = ligand present: flavin mononucleotide, designed as: ON switch for flavin mononucleotide
[3] = designed as: OFF switch for flavin mononucleotide, no ligand
[4] = ligand present: flavin mononucleotide, designed as: OFF switch for flavin mononucleotide

Sequence | apparent Kd [1] | apparent Kd [2] | apparent Kd [3] | apparent Kd [4]
AGCUAAAACGAAGGAUAUACUGACAUGAGGAUCACCCAUGUCUACAUGAUUUAUUGUGAUCACAUGUAGAAGGUCGUACUAACA | 74.4 nM | 27.7 nM |  | 
UCGUGAAGGACAGGAUAUGGACAUGAGGAUCACCCAUGUACAUGGGAAUAUAUACUGAAUUUGUACUAGAAGGGUUACAUAAAC |  |  | 30.9 nM | 19.8 nM
CCCUUUAGAAAAGGGACAUGAGGAUCACCCAUGUAGGCUGCACAGGAUAUCGAUCGGAGGCGGUACGAGAAGGGUGAUGUCAUU | 58.3 nM | 72.1 nM |  | 
CUAAAGCGAGGAUAUACAAUAAAAGGGAAUAAGGGAAAAAAACAUGAGGAUCACCCAUGUAGAAGGCGCCGAAA |  |  | 32.2 nM | 30.6 nM
GGUGCGUUUGUGAGGAUAUGCUGGUCCUUGGAUCUGCAGAAGGCACAUGAGGAUCACCCAUGUGGUGUCGUACC |  |  | 293 nM | 36.5 nM
AAUUGAAACGUAGGAUAUCGCACUAAUUUUAAACGAGAAGGACGUACAUGAGGAUCACCCAUGUUAAAUGGUGUAGAUUAGAUG |  |  | 156 nM | 692 nM
AAUUAACUCACAGGAUAUAGCAGAGGUCGCGCGAACUUACAGGCGACGAGGCUAGAAGGGUGACCACAUGAGGAUCACCCAUGU | 770 nM | 72.4 nM |  | 
UUUUAGUCAGGAUAUCGUUAAUUUAAUUGUUUGUAUUAGUUCGAGAAGGGACAUGAGGAUCACCCAUGUACUUU |  |  | 23.7 nM | 24.5 nM
GAUUAACAUGAGGAUCACCCAUGUGAGGAUAUGAACUUGCCCACUUUCCCUUUAGAGUUUAGAAGGCGCAUUCU |  |  | 29.8 nM | 30.6 nM
UUGGACGUCGUAGGAUAUGUAGGAUAUUCCUACAUGAGGAUCACCCAUGUUGACAUGGAAGAAGGACAGAAGGACGUUGUCCAU | 404 nM | 5.74 nM |  | 
UGAGUGCGUGUUAGGAUAUGGUUUGGUGUUUCGGGCUAGAAGGGACAUGAGGAUCACCCAUGUAAUUGGCGGGU |  |  | 253 nM | 250 nM
GGUCGUCACAUAUACAUGAGGAUCACCCAUGUCAAAAGACAUGAGGAUAUGGAUAAUAAUAUAAACCAGAAGGCAUGGACGACC | 961 nM | 59.6 nM |  | 
UGAUAACAUGUAGGAUAUGCAGCAUUGACCACUGCAGAAGGACAUGAGGAUCACCCAUGUACCGAUACUAUGGGAUCACGCAAU |  |  | 24.3 nM | 87.4 nM
AAAAUGUCAGGAUAUUGUUAGUUUAGUUGUUUGUAUUAGUUCGAGAAGGGACAUGAGGAUCACCCAUGUUGAAA |  |  | 33.8 nM | 33 nM
GUGGUCAGACAUGAGGAUCACCCAUGUGGAAUAAAUAACAACUAGGAUAUAUAAUAUAGGAUAUAAUAGAAGGAGUGAUUGGUG | 141 nM | 188 nM |  | 
CCGAUGAUAGGACAGGAUAUGACUGUCGUCACAUGAGGAUCACCCAUGUCCCGGCAAUGCCACCGUUAGAAGGGUCCUAUCUCGG | 13.1 nM | 13 nM |  | 
UUGGCAACGUAGAAGGGUGACAUGAGGAUCACCCAUGUGCCGAUAUAUCUCGAGAUAUGUCGGCCACAGGAUAUACGUGCCAUC | 35.9 nM | 35.2 nM |  | 
AUGAUUAUAUUAUACAUGAGGAUCACCCAUGUUAUAAGUCAUGAGGAUAUGGUAUUGUAGUUUUUCCAGAAGGCAUUUAACUUA | 7.91 nM | 5.47 nM |  | 

Sequence | apparent Kd [1] | apparent Kd [2] | apparent Kd [3] | apparent Kd [4]
GAAAUAAUGUAAGGAUAUACAUGAGGAUUUCUCGUAGAAGGUACAAGACAUGAGGAUCACCCAUGUGUCGCUCCGUAGAGCGUA | 308 nM | 299 nM |  | 
AACAGUAGAGGAUAUACAUGAGGAUCACCCAUGUGAUUAUUACGUGGCGUACCACGAAGUAGAAGGCUACUGGA |  |  | 61 nM | 203 nM
UUUUAACAUGAGGAUCACCCAUGUGAGGAUAUCGAAAUUUAUAUUAAUAUUAUUUAUACGAGAAGGCACAUUUU |  |  | 63.2 nM | 73.4 nM
UAUGCCUUUGUGAGGAUAUACUUUGUUUGGUCGUAGUAGAAGGCACAUGAGGAUCACCCAUGUAGAUUUUUGGU |  |  | 27.5 nM | 72.2 nM
AGUGUCGGCACAGGAUAUGAGAUGCCGGCAGACAUGAGGAUCACCCAUGUAAGCGAACCAGGCAGUCAGAAGGGUGAUCGACGA | 119 nM | 26.9 nM |  | 
AGUCGGCGAGGAUAUACAUGAGGAUCACCCAUGUGAUAGAGUGCACGCGUACGUGUACGUAGAAGGCGCUGACA |  |  | 11.9 nM | 37.7 nM
UUAAUUUGUCAAGGAUAUGUAAUAUAGAUUAGAAAACAUGAGGAUCACCCAUGUAUAUGGUGGGAACAGAAGGUGAAUGGUUUA |  |  | 189 nM | 160 nM
GCGUACAUAUCAGGAUAUCAUAUUAUUGUUUAACUCAGUGUAUACAUGAGGAUCACCCAUGUUCUUGAGAAGGGAUAUGUACGC |  |  | 8.15 nM | 8.79 nM
UACAUGAGGAUCACCCAUGUUUUGUCGUGUAUGGUAUUUAUCUAGGAUAUCAAGUUGUUUAUUUAUGAGAAGGAGAAUAUUAAU |  |  | 34.3 nM | 38.1 nM
UUUUUAUUUGAAGGAUAUACUUAACAUGAGGAUCACCCAUGUGGUGUUGUGAGUGAGUGAGUUUAGUAGAAGGUCAAUUCUUUU |  |  | 401 nM | 696 nM
CUCGUGUGAGGAUAUCUAUUCCACGGACGGGAGUCUUGAAGAGAGAAGGCACAUGAGGAUCACCCAUGUAAUAA |  |  |  | 33.7 nM
GUUGUUACUGAGGAUAUUAUUUUAUUCGACUGAUAAGAAGGCAGUACAUGAGGAUCACCCAUGUGGGUAGCCAG |  |  | 27.9 nM | 170 nM
UUUUUGUGAGGAUAUUAGUAGUAAAUAAAUAAAAUUACUACUGAGAAGGCACAUGAGGAUCACCCAUGUUCCUC |  |  | 33.6 nM | 254 nM
GCGUCAGAAUUAAUUGUGACAGACAGAAGGCAAUAGUAUGUGACCGACAUGAGGAUCACCCAUGUUGAGGAUAUGUAUUGACGC |  |  | 5.26 nM | 6.53 nM
CAUUUACAUGAGGAUCACCCAUGUUCUGGCGGGUCAGGAUAUAGAUCGGAUGCGUUCUGUCUAGAAGGGACAUGUU | 72 nM | 35.6 nM |  | 
ACAUGAGGAUCACCCAUGUUAUCCGGGACUUCAAUUGUAUCUAGAAGGCUGUCUGCUUGUUAGUCAGAGGAUAUAGAUUCAAAU |  |  | 12.4 nM | 11.1 nM
CUGCUCCGUGUAGGAUAUGCGUACAACCAAUAUGCAGAAGGACAUGAGGAUCACCCAUGUAUGUUAUUAUCACGUGAAGCGUCC |  |  | 22.3 nM | 61.1 nM
GUCAGCUCGUGAGGAUAUACAACACUCCUUCGGCAGUGUAUUAAGAUCACAUGAGGAUCACCCAUGUAGAAGGCACGAGCUGAU |  |  | 14.8 nM | 201 nM
